# Sampled rows, rich in hits. Any-hit rate of the full collection: about 2.9%.
# E coli RNAP – E. coli RNAP inhibitors, biochemical. 62,000 tested, 0.2% active. inhibition, %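 (tested at 10 µM)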. E. coli RNA polymerase, fluorescence transcription assay. DNA-directed RNA polymerase subunit beta (Escherichia coli (strain K12)), P0A8V2; in the data active = inhibition above about 20%;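 also: 0% = enzyme without compound and 100% = no enzyme blank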
# BAP1 block – inhibitors of BAP1 deubiquitinase, primary screen, biochemical, Ub-AMC fluorescence, kinetic; Ubiquitin carboxyl-terminal hydrolase BAP1 (Homo sapiens), Q92560; recombinant BAP1, Ub-AMC hydrolysis fluorescence kinetic; active compounds read low; calls only at 20 µM; 72,000 tested, 0.48% active;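 active = activity remaining at or below 50% of control, provided the compound also passes the data quality filters; inactive = the rest, including low values that fail the filters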;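 also: 100% = DMSO wells rate and 0% = substrate alone blank rate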
# tolC growth inh – growth inhibitors of E. coli tolC mutant, primary screen, strain BW25113 ΔtolC::kan, 384-well | OD615 | growth inhibition, % at 10 µM (by protocol) | 65,000 tested, 2.2% active;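 active = growth inhibition at or above a cutoff equal to the mean over every tested compound plus 3 SD, cut at about 60% in these data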;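 also: growth measured after 20 h incubation at 37 °C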
#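 signal = optical density read at 615 nm | test system = E. coli ΔtolC::kan strain BW25113 | timing = 20 h compound exposure of bacteria at 37 °C | buffer or medium = LB medium plus 50 µg/mL kanamycin | compound dosing = 10 µM final, single dose | evaluation = % inhibition of E. coli growth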
# Hsp90 inh – tumor Hsp90 inhibitors, primary screen, cell lysate, fluorescence polarization, NCI-N417 lysate; Heat shock protein HSP 90-alpha (Homo sapiens), P07900; Cy3B-geldanamycin FP displacement; inhibition, % at 30 µM; 64,000 tested, 0.35% active; AID 429, 2006;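 active = inhibition above 50%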;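 also: 0% = tracer plus lysate wells and 100% = tracer alone without lysate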
# Cdc25B block – inhibitors of Cdc25B phosphatase catalytic domain, primary screen, biochemical, OMFP fluorescence; recombinant Cdc25B, OMFP fluorescence Ex485/Em525; 65,000 tested, 0.1% active; AID 368, 2006; M-phase inducer phosphatase 2 (Homo sapiens), P30305; inhibition, %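 (compounds tested at 10 µM final in the well)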; in the data active = inhibition above about 50%
# MKP-1 inh – MKP-1 phosphatase inhibitors, primary screen, biochemical, in vitro; Dual specificity protein phosphatase 1 (Homo sapiens), P28562; recombinant MKP-1, OMFP hydrolysis fluorescence; inhibition, %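 (compounds tested at a single concentration somewhere between 10 and 100 µM)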; 65,000 tested, 0.15% active; AID 374, 2006;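 active = inhibition above about 50%, limit read from the data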;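 also: 0% = DMSO max control wells and 100% = wells with enzyme stopped by NaOH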
# Target sequence (P28562 whole entry, looked up): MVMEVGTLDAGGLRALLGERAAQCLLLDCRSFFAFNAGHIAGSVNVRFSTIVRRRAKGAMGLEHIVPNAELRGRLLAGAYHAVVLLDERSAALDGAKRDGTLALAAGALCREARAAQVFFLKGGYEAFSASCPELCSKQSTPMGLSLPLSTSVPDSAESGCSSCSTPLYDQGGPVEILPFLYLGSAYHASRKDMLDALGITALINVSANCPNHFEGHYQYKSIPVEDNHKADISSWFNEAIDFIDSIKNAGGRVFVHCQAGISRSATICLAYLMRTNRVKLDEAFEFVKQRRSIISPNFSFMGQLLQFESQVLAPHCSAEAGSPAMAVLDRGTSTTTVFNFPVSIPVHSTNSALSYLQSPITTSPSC
# * = called active by the depositor; i = inactive; . = no result given.
SMILES,E coli RNAP,BAP1 block,tolC growth inh,Hsp90 inh,Cdc25B block,MKP-1 inh
O=C(Oc1nsnc1N1CCOCC1)N1CCOCC1,31*,i,-19,-1,1,-33
Oc1ccccc1O,.,i,.,52*,.,.
Nc1nncn1C(=O)CCCN1C(=O)c2ccccc2C1=O,5,i,96*,0,2,6
O=C(CSC1=NC(=O)C(c2ccccc2)C(=O)N1)Nc1ccccn1 (stereo not drawn),.,i,.,.,.,.
COc1cccc(-c2cc(C(=O)N3CCN(C(c4ccccc4)c4ccccc4)CC3)no2)c1,5,i,-4,3,-12,11
O=S(=O)(c1ccccc1)c1ccc(NCc2ccco2)cc1,9,i,23,-4,-1,11
COc1ccc(Cn2nnnc2C(c2cc3cc(C)ccc3[nH]c2=O)N2CCOCC2)cc1 (stereo not drawn),9,.,-8,-3,-3,18
CC(=O)N1CCc2cc(NCc3ccc([N+](=O)[O-])cc3)ccc21,.,i,.,.,.,.
COC(=O)c1ccc(C(=O)OC)c(NC(=O)CCc2ccc(C)o2)c1,9,i,2,-13,-2,-11
O=S(=O)(Nc1nc2ccccc2nc1N1CCN(c2ccccn2)CC1)c1ccc(Cl)cc1,.,.,83*,2,11,35
Cc1noc(C)c1S(=O)(=O)N(CC(=O)Nc1ccc2c(c1)OCO2)c1ccc(C(C)C)cc1,-6,i,-2,2,-14,5
CCc1ccc2[nH]c(=O)c(CN(Cc3ccc(OC)cc3)Cc3nnnn3CCOC)cc2c1,6,i,21,1,-9,27
CC1CCCCN1C(=O)c1cc(-c2ccc(Cl)c(Cl)c2)on1 (stereo not drawn),0,i,57,2,-13,34
CC(=O)Nc1ccc(S(=O)(=O)Nc2cccc([N+](=O)[O-])c2C)cc1,.,i,.,.,.,.
CN1CCN(CC(=O)N2CCn3c4c(c5cc(C6CCCCC6)ccc53)CCCC42)CC1 (stereo not drawn),10,i,100*,1,-20,-26
CCCOC(=O)/C(C(N)=NCc1ccccc1)=C(\O)OCCC,-8,i,62*,-1,-15,6
COc1ccc(-c2cc(C(=O)N3CC4(C)CC3CC(C)(C)C4)no2)cc1 (stereo not drawn),6,i,65*,2,6,-3
C/C(CCc1oc2ccccc2c1-c1ccc(C)o1)=N/O,.,i,98*,-2,6,22
CS(=O)(=O)N1CCc2cc(-c3csc(NC(=O)Cc4cccs4)n3)ccc21,.,i,62*,-7,2,10
CC(=O)Oc1ccc(N2C(=O)c3ccc(-c4nc5ccccc5c(=O)o4)cc3C2=O)cc1,.,i,.,.,.,.
COc1ccc2cc(CN(CCc3ccccc3)Cc3nnnn3Cc3ccco3)c(=O)[nH]c2c1,7,.,57,-8,-32,31
CCOc1nc(S(=O)(=O)c2ccc(C)cc2)c(Cl)s1,3,i,15,-3,-9,-1
CCCCC(=O)c1c(O)c2ccccc2oc1=O,5,i,99*,1,9,-4
O=C(CN1CCOCC1)Nc1nc(-c2ccc3c(c2)CCN3S(=O)(=O)c2ccccc2)cs1,7,i,8,2,-8,-3
COc1ccc(Cc2nn3c(-c4ccccc4OC)nnc3s2)cc1,10,i,25,4,5,-12
SMILES,E coli RNAP,BAP1 block,tolC growth inh,Hsp90 inh,Cdc25B block,MKP-1 inh
COc1cccc(-c2cc(C(=O)N3C(C)CCCC3C)no2)c1 (stereo not drawn),-9,i,68*,1,-3,24
O=c1c2ccccc2nc(C=Cc2c[nH]c3ccccc23)n1-c1ccc([N+](=O)[O-])cc1,.,i,.,.,.,.
OC(COc1ccc2ccccc2c1Br)Cn1ccnc1 (stereo not drawn),0,i,99*,-3,-16,7
CC1CCCCN1C(=O)CSc1nc(C2CC2)nc2c1cnn2-c1ccccc1 (stereo not drawn),1,.,67*,-3,-3,25
COc1ccc(-c2nnc3sc(COc4ccccc4)nn23)cc1,3,i,22,15,15,-7
c1cncc(-c2nc(N3CCCCCC3)c3ccccc3n2)c1,3,i,95*,-5,-3,22
O=[N+]([O-])c1ccc(C=CC=Nc2ccc3oc(-c4cccc5ccccc45)nc3c2)cc1,.,i,.,.,.,.

# From PubChem
